Measured values: ChEMBL document CHEMBL3774344, “Role of a Preorganized Scaffold Presenting Four Residues of a GM-3 Lactone Mimetic on Melanoma Progression” (2016)
The source made the active and inactive calls. The rule behind the calls is not given here.

Experiments:
[1] = system: A-375; assay: Inhibition of cell adhesion in human A375 cells at 50 uM measured from 1 to 3 hrs in presence of fibronectin by crystal violet staining based assay; assay type: functional
In short: (§1)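 A375 cells treated with 50 μM compound, then allowed to adhere to fibronectin-coated dishes for varying times up to 4 h, with no-fibronectin comparison. Percentage of adhered cells scored by crystal violet. At least three independent experiments; mean and SD.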

[2] = system: A-375; assay: Inhibition of cell adhesion in human A375 cells at 50 uM measured after 4 hrs in presence of fibronectin by crystal violet staining based assay; assay type: functional; settings: A-375, 4 h; in short: as §1
[3] = system: A-375; assay: Induction of apoptosis in serum-starved human A375 cells after 24 hrs by AnnexinV/PI-staining based flow cytometric analysis; assay type: functional, cell-based
In short: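 A375 cells serum-starved, detached and held in suspension for 24 h with compound. Apoptotic fraction measured by Annexin V–PI staining. At least three independent experiments; mean and SD.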

[4] = system: A-375; assay: Inhibition of cell invasion in human A375 cells at 50 uM after 24 hrs by Boyden invasion assay in presence of 10% serum; assay type: functional; settings: A-375, 24 h
In short: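 Cells treated with 50 μM compound, then placed in Boyden chambers (8 μm pores) with Matrigel 3D barrier and allowed to invade toward 10% serum for 24 h. Cells crossing the filter counted. At least three independent experiments; mean and SD.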

[5] = system: A-375; assay: Inhibition of cell migration in human A375 cells at 50 uM after 24 hrs by 2D-migration assay in presence of 10% serum; assay type: functional; settings: A-375, 24 h
In short: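 Cells treated with 50 μM compound, then allowed to migrate 24 h toward 10% serum chemoattractant. Cells counted in a randomly chosen field per filter. At least three independent experiments; mean and SD.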

[6] = system: A-375; assay: Antiinvasion activity in human A375 cells at 50 uM after 24 hrs in presence of cancer associated fibroblast by Boyden invasion assay; assay type: functional, cell-based
In short: (§2)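 A375 cells incubated under hypoxia (1% O2) with conditioned medium from CAFs (derived ex vivo from aggressive human melanoma) or HDFs, with or without 50 μM compound. Cells then assayed for 2D migration or invasion through reconstituted Matrigel barrier in Boyden chambers.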

[7] = system: A-375; assay: Antimigratory activity against human A375 cells at 50 uM after 24 hrs in presence cancer associated fibroblast by 2D-migration assay; assay type: functional, cell-based; in short: as §2
[8] = Antitumor activity against mouse B16F10 cells xenografted in C57BL/6 mouse assessed as reduction in tumor volume at 400 ug, ip administered on day 0 to 72 followed by tumor implantation on day 69 measured every 2 to 3 days relative to PBS-treated control; design: scale not given: the % may be the effect or the level left

Compound	inhibition at 50 µM [1] [%]	inhibition at 50 µM [2] [%]	Activity [3]	inhibition at 50 µM [4] [%]	inhibition at 50 µM [5] [%]	Activity [6]	Activity [7]	Activity [8] [%]
CC(C)=NOCC(=O)NCCCC[C@@H]1NC(=O)[C@H](CCCCNC(=O)CCCCC(=O)NCCCCCCO[C@H]2O[C@H](CO)[C@H](O)C3=C2SC[C@]2(C[C@@H](O)[C@@H](O)[C@@H]([C@H](O)CO)O2)O3)NC(=O)CNC(=O)[C@@H]2CCCN2C(=O)[C@H](CCCCNC(=O)CCCCC(=O)NCCCCCCO[C@@H]2O[C@@H](CO)[C@@H](O)C3=C2SC[C@@]2(C[C@@H](O)[C@@H](O)[C@@H]([C@H](O)CO)O2)O3)NC(=O)[C@H](C)NC(=O)[C@H](CCCCNC(=O)CCCCC(=O)NCCCCCCO[C@H]2O[C@H](CO)[C@H](O)C3=C2SC[C@]2(C[C@H](O)[C@H](O)[C@H]([C@@H](O)CO)O2)O3)NC(=O)CNC(=O)[C@@H]2CCCN2C(=O)[C@H](CCCCNC(=O)CCCCC(=O)NCCCCCCO[C@@H]2O[C@@H](CO)[C@@H](O)C3=C2SC[C@@]2(C[C@H](O)[C@H](O)[C@H]([C@@H](O)CO)O2)O3)NC1=O	≤ 30	50	Active	30	30	Active	Active	>50
CCCOc1c2cc(CCCn3cc(CCO[C@H]4O[C@H](CO)[C@H](O)C5=C4SC[C@]4(C[C@@H](O)[C@@H](O)[C@@H]([C@@H](O)CO)O4)O5)nn3)cc1Cc1cc(CCCn3cc(CCO[C@H]4O[C@H](CO)[C@H](O)C5=C4SC[C@]4(C[C@@H](O)[C@@H](O)[C@@H]([C@@H](O)CO)O4)O5)nn3)cc(c1OCCC)Cc1cc(CCCn3cc(CCO[C@H]4O[C@H](CO)[C@H](O)C5=C4SC[C@]4(C[C@@H](O)[C@@H](O)[C@@H]([C@@H](O)CO)O4)O5)nn3)cc(c1OCCC)Cc1cc(CCCn3cc(CCO[C@H]4O[C@H](CO)[C@H](O)C5=C4SC[C@]4(C[C@@H](O)[C@@H](O)[C@@H]([C@@H](O)CO)O4)O5)nn3)cc(c1OCCC)C2						Active	Active	
